According to article PMC11618768 (Scientific Reports, 2024):
Values after ≈ are worked out from the molar mass of the structure shown. Values joined by “and” are separate entries in the source; they are usually repeats but may differ in a detail not shown here. Identical values can stand only once.

Tests used:
[1] = system: MRSA strain (ATCC 43300); test: MIC and MBC, broth dilution; assay type: cell-based, Methicillin-resistant Staphylococcus aureus
Summary of the method: (§1)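 Strains were grown from LB agar colonies in LB (180 rpm, 37 °C, 12 h), then diluted 1:100 and grown 3 h to log phase. The inoculum was adjusted to 1 × 10^6 CFU/mL for 96-well broth dilution, 37 °C, 18 h. MIC was the lowest concentration without visible growth. For MBC, 100.0 µL per well was plated on MHA (37 °C, 16–20 h); MBC was the lowest concentration without colonies.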

[2] = system: MRSA; conditions: cited from earlier work
[3] = system: S. aureus; conditions: cited from earlier work
[4] = system: P. notatum; conditions: cited from earlier work
[5] = system: HaCat cells; test: Cell viability assay using MTT; assay type: cell-based
Summary of the method: (§2)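 Cells were kept in RPMI 1640 with 10% FBS and 1% penicillin-streptomycin at 37 °C, 5% CO2. They were seeded at 1 × 10^5 cells/well and grown 24 h to about 80% confluence. After medium removal, test compound was added at final 0.78125–100.0 µg/mL (twofold series), with a 0.5% DMSO control. Exposure was 24 h or 48 h, then MTT for 4 h, A490. Three repeats; IC50 derived.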

[6] = system: MRSA-244135; test: MIC and MBC, broth dilution; assay type: cell-based, Methicillin-resistant Staphylococcus aureus; conditions: MRSA-244,135, clinical isolate
Summary of the method: as §1

[7] = system: MRSA (ATCC 433000); test: Time-kill assay; assay type: cell-based, Methicillin-resistant Staphylococcus aureus; conditions: 24 h
Summary of the method: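 MRSA grown to log phase in LB (37 °C, 180 rpm) and adjusted to 1 × 10^6 CFU/mL. Incubated in 24-well plates with test compound at 0, 1/2×MIC or MIC for 24 h at 37 °C. Sampled every 2 h, with absorbance read at 570 nm.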

[8] = system: MRSA-244757; test: MIC and MBC, broth dilution; assay type: cell-based, Methicillin-resistant Staphylococcus aureus; conditions: MRSA-244,757, clinical isolate
Summary of the method: as §1

[9] = system: HK-2 cells; test: Cell viability assay using MTT; assay type: cell-based
Summary of the method: as §2

[10] = system: MRSA (ATCC 433000); test: Scanning electron microscopy; assay type: cell-based, Methicillin-resistant Staphylococcus aureus; conditions: 2×MIC, 12 h
Summary of the method: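 Log-phase MRSA exposed to test compound at 2×MIC for 12 h at 37 °C, with untreated cells as blank control. Cells were washed three times in PBS […]. They were fixed in 2.5% glutaraldehyde plus 2% paraformaldehyde for 12 h, air-dried and imaged by scanning electron microscopy.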

[11] = system: MRSA-244548; test: MIC and MBC, broth dilution; assay type: cell-based, Methicillin-resistant Staphylococcus aureus; conditions: MRSA-244,548, clinical isolate
Summary of the method: as §1

[12] = system: MRSA; test: Mouse skin infection model; assay type: in vivo; conditions: day 13; 2.0 µg/mL once daily, mice
Summary of the method: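 SPF male and female mice (18.0–22.0 g) had dorsal fur shaved and both sides of the back scalded with a scaldometer. 20.0 µL log-phase MRSA (1.5-3 × 10^6 CFU/mL in sterile saline) went onto each wound, which was then covered with sterile gauze. Test compound or vancomycin (2.0 µg/mL, 20.0 µL) was applied topically once daily, and model mice got solvent. Wounds were photographed daily for 13 days, and H&E sections were taken on day 13 (n = 6).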

[13] = system: rabbit red blood cells (RBCs); test: In vitro hemolysis assay; assay type: cell-based; conditions: 1 h, rabbit erythrocytes
Summary of the method: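 Rabbit erythrocytes were exposed 1 h to test compound at 1/2×, 1× and 2× MIC. After centrifugation, supernatants were read spectrophotometrically at 570 nm and photographed. PBS served as negative control, and a positive control was included. n = 3.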

[14] = system: MRSA-244288; test: MIC and MBC, broth dilution; assay type: cell-based, Methicillin-resistant Staphylococcus aureus; conditions: MRSA-244,288, clinical isolate
Summary of the method: as §1

[15] = system: MRSA-244425; test: MIC and MBC, broth dilution; assay type: cell-based, Methicillin-resistant Staphylococcus aureus; conditions: MRSA-244,425, clinical isolate
Summary of the method: as §1

[16] = system: MRSA-244358; test: MIC and MBC, broth dilution; assay type: cell-based, Methicillin-resistant Staphylococcus aureus; conditions: MRSA-244,358, clinical isolate
Summary of the method: as §1

[17] = system: B. subtilis; conditions: cited from earlier work
[18] = system: MRSA-244661; test: MIC and MBC, broth dilution; assay type: cell-based, Methicillin-resistant Staphylococcus aureus; conditions: MRSA-244,661, clinical isolate
Summary of the method: as §1

[19] = system: human KB carcinoma cells; conditions: cited from earlier work
[20] = system: MRSA (ATCC 433000); test: SYTOX green and PI assay; assay type: cell-based, Methicillin-resistant Staphylococcus aureus; conditions: 1/2×, 2×MIC, 12 h
Summary of the method: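 Log-phase MRSA grown in LB at 37 °C, 180 rpm, adjusted to 1 × 10^6 CFU/mL. Exposed to test compound at 1/2×, 1× and 2×MIC for 12 h at 37 °C, then stained with SYTO 9 and PI for 30 min in the dark. Washed twice in PBS (pH 7.5, 0.1 M), then imaged by fluorescence microscopy: green marks viable cells, red marks dead cells.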

[21] = system: LO2 cells; test: Cell viability assay using MTT; assay type: cell-based
Summary of the method: as §2

[22] = system: MRSA-244410; test: MIC and MBC, broth dilution; assay type: cell-based, Methicillin-resistant Staphylococcus aureus; conditions: MRSA-244,410, clinical isolate
Summary of the method: as §1

[23] = system: MRSA-244268; test: MIC and MBC, broth dilution; assay type: cell-based, Methicillin-resistant Staphylococcus aureus; conditions: MRSA-244,268, clinical isolate
Summary of the method: as §1

[24] = system: MRSA-244862; test: MIC and MBC, broth dilution; assay type: cell-based, Methicillin-resistant Staphylococcus aureus; conditions: MRSA-244,862, clinical isolate
Summary of the method: as §1

[25] = system: MRSA; conditions: cited from earlier work; remark: listed apart in the source

CN[C@H](CC(C)C)C(=O)N[C@H]1C(=O)N[C@@H](CC(N)=O)C(=O)N[C@H]2C(=O)N[C@H]3C(=O)N[C@H](C(=O)N[C@H](C(=O)O)c4cc(O)cc(O)c4-c4cc3ccc4O)[C@H](O)c3ccc(c(Cl)c3)Oc3cc2cc(c3O[C@@H]2O[C@H](CO)[C@@H](O)[C@H](O)[C@H]2O[C@H]2C[C@](C)(N)[C@H](O)[C@H](C)O2)Oc2ccc(cc2Cl)[C@H]1O [vancomycin, reference compound]
MIC ([1]; Staphylococcus aureus, ATCC43|ATCC43300|MRSA): 1 µg/mL (≈ 0.69 µM)

7,8-dideoxygriseorhodin C
Decrease in MIC on simultaneous treatment with oxacillin [2]: approximately tenfold decrease in MIC
Combination index ([2]; with oxacillin): < 0.5

COC1=CC(=O)c2c(O)c3c(c(O)c2C1=O)O[C@]1(Oc2c(cc4cc(C)oc(=O)c4c2O)[C@@H](O)[C@@H]1O)[C@@H]3O [Griseorhodin C]
Inhibitory activity [3]: inhibitory activity
Inhibitory activity [4]: inhibitory activity
Cell morphology under the microscope ([5]; 50 ~ 100 µg/mL): the cell morphology remained normal and the arrangement was regular, and no fragmentation or cell death was observed
IC50 (cell viability) ([5]; MTT, 48 h): 59.27 µg/mL (≈ 113 µM)
MIC [6]: 2 µg/mL (≈ 3.8 µM)
Inhibition of MRSA growth in time-kill curve ([7]; 1/2×MIC, vs control group): some inhibition of MRSA growth compared to the control group
Bacteriostatic activity in time-kill curve compared with vancomycin ([7]; MIC): stronger bacteriostatic activity against MRSA than the clinically positive control drug, vancomycin
MIC ([1]; MRSA ATCC 43,300): 1.0 µg/mL and 1 µg/mL
MIC [8]: 1 µg/mL (≈ 1.9 µM)
Cell morphology under the microscope ([9]; 50 ~ 100 µg/mL): the cell morphology remained normal and the arrangement was regular, and no fragmentation or cell death was observed
IC50 (cell viability) ([9]; MTT, 48 h): 86.32 µg/mL (≈ 164 µM)
Morphological changes of MRSA by SEM [10]: the cell walls appeared wrinkled, the surfaces showed signs of damage, and cellular integrity was compromised
MIC [11]: 0.5 µg/mL (≈ 0.95 µM)
HE staining of skin wound [12]: fewer inflammatory cells, lower thickness, and better structural integrity of hair follicles and other structures compared to the Vancomycin-treated group
Hemolysis rate ([13]; 1/2 MIC): 0.70%
Hemolysis rate ([13]; 2×MIC): 2.13%
Hemolysis rate ([13]; MIC): 1.77%
MIC [14]: 1 µg/mL (≈ 1.9 µM)
MIC [15]: 1 µg/mL (≈ 1.9 µM)
MIC [16]: 1 µg/mL (≈ 1.9 µM)
Inhibitory activity [17]: inhibitory activity
MIC [18]: 1 µg/mL (≈ 1.9 µM)
Inhibitory activity [19]: inhibitory activity
LIVE/DEAD fluorescence (red dead, green viable cells) [20]: exhibits bactericidal effects against MRSA
Cell morphology under the microscope ([21]; 50 ~ 100 µg/mL): the cell morphology remained normal and the arrangement was regular, and no fragmentation or cell death was observed
IC50 (cell viability) ([21]; MTT, 48 h): 156.2 µg/mL (≈ 297 µM)
MIC [22]: 1 µg/mL (≈ 1.9 µM)
MIC [23]: 2 µg/mL (≈ 3.8 µM)
MIC [24]: 1 µg/mL (≈ 1.9 µM)

8-Methoxygriseorhodin C
MIC against MRSA [25]: 0.78 µg/mL
